# Screening results (PubChem)
# IDH1 R132H inh: inhibitors of human IDH1 R132H; IDH1 R132H reductase, diaphorase/resazurin fluorescence, 60 min; hit rate 0.18% among 70,000; AID 624101; O75874; inhibition, % at 10 µM; in the data active = inhibition above about 34%; inconclusive = no clear call, values can overlap the other calls; inactive = below about 11%;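 also: 0% = DMSO and 100% = no enzyme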
# Target sequence (O75874 whole entry R132H): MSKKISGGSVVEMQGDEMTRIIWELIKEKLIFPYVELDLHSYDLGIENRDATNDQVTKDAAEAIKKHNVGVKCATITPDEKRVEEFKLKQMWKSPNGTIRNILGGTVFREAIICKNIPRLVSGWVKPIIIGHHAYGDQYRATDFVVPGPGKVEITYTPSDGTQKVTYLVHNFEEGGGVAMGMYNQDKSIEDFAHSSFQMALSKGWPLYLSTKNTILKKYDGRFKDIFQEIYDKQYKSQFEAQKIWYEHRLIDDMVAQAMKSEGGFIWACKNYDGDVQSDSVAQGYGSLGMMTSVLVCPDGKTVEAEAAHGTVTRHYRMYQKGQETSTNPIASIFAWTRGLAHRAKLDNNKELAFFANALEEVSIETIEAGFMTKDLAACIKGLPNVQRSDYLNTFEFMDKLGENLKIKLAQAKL
# T cruzi growth-1: inhibitors of T. cruzi proliferation | inhibition, % at 8.34 µM | T. cruzi beta-gal in NIH3T3, GalScreen luminescence, 90 h | hit rate 5.9% among 77,000;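 active = mean inhibition above about 93%, with at least 55% of replicates each passing it, limit read from the data, passing the limit was not always enough; inconclusive = only one of those two conditions holds; inactive = neither condition holds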
# KDM4C inh: blocks human GASC-1 (KDM4C) demethylase activity. inhibition, % at 12.5 µM. AID 720574. hit rate 0.15% among 96,000. GST-KDM4C 2-372, H3K9me3 peptide, LANCE TR-FRET. Q9H3R0;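 active = mean replicate inhibition above about 25%, with at least 55% of replicates also reaching it, limit read from the data, passing the limit was not always enough; inconclusive = only one of those two conditions met; inactive = neither condition met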
#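 Assay system: GST-GASC-1 enzyme fragment 2-372 | Amount: 10 nM enzyme | Medium: HEPES buffer, pH 7.5, plus ascorbate | Reagent: H3K9me3 peptide substrate, Fe(II), 2-oxoglutarate | Doses: Single-point compound screen | Incubation: 30 min demethylation and 1 h detection at room temperature | Measured by: LANCE TR-FRET, excitation 340 nm, emissions 618 and 671 nm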
# T cruzi growth-2: blocks T. cruzi growth in NIH3T3 host cells; hit rate 72% among 5,600; inhibition, % at 8.35 µM; T. cruzi beta-gal in NIH3T3, GalScreen luminescence, 90 h; shares compounds with T cruzi growth-1; AID 651739;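 active = mean replicate inhibition above about 95% and at least 55% of replicates individually reaching it, limit read from the data; inconclusive = only one of the two criteria is met; inactive = neither criterion is met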
# T cruzi growth-3: Trypanosoma cruzi proliferation inhibition; T. cruzi beta-gal in NIH3T3, GalScreen luminescence, 90 h; shares compounds with T cruzi growth-1; inhibition, % at 2.09 µM; hit rate 21% among 5,600;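 active = mean inhibition above about 95%, with at least 55% of replicates also reaching it, limit read from the data; inconclusive = meets just one of the two conditions; inactive = meets neither condition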;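 also: plate controls were neutral control median for no effect and positive control median for full effect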
# 3T3 cytotox: cytotoxicity in mouse NIH/3T3 fibroblasts; hit rate 14% among 5,600; NIH/3T3 viability, CellTiter-Glo ATP luminescence, 90 h; cytotoxicity (signal decrease), % at 8.35 µM; shares compounds with T cruzi growth-1;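 active = mean signal decrease across replicates above about 35% based on untreated-well scatter, with enough replicates individually passing, limit read from the data; inconclusive = no rule stated though some were filed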;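 also: 0% = median of neutral control wells and 100% = median of positive control wells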
# 3T3 cytotox 2: NIH/3T3 (mouse) viability loss; hit rate 56% among 5,600; inhibition, % at 24.9 µM; shares compounds with T cruzi growth-1; AID 651744; NIH/3T3 viability, CellTiter-Glo ATP luminescence, 90 h;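 active = mean loss of cell viability signal at or above a set limit, and enough replicates individually reaching it; inconclusive = meets only the mean limit or only the replicate share; inactive = meets neither condition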;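 also: 0% = median of neutral control wells and 100% = median of positive control wells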
# The depositor's hits bear a star; ? = inconclusive; · = not tested or not shown. This excerpt belongs to a sample that is enriched for hits.
SMILES,IDH1 R132H inh,T cruzi growth-1,KDM4C inh,T cruzi growth-2,T cruzi growth-3,3T3 cytotox,3T3 cytotox 2
Cc1cc(=O)[nH]c(SCC(=O)Nc2ccc(Br)cc2F)n1,0,·,·,·,·,·,·
Cc1cc(C(=O)CSc2nnnn2-c2ccccc2)c(C)n1-c1cc(F)ccc1F,0,·,·,·,·,·,·
Cc1ccnc(NC(c2cccc(F)c2)c2ccc3ccc(C)nc3c2O)c1 (centres undefined),0,·,·,·,·,·,·
COC(=O)c1cc(C)sc1NC(=S)NCCn1cc(Cl)cn1,0,·,·,·,·,·,·
C[C@@H]1CN([C@@H](C)CO)S(=O)(=O)c2ccc(C#C[C@@H](C)O)cc2O[C@H]1CN(C)C(=O)Nc1ccccc1,2,61,·,·,·,·,·
CCCC#Cc1ccc2c(c1)O[C@@H](CN(C)C(=O)C1CCC1)[C@@H](C)CN([C@@H](C)CO)S2(=O)=O,-2,105*,-1,110*,42,-22,-37
CC(C)CC#Cc1ccc2c(c1)O[C@@H](CN(C)Cc1ccccn1)[C@H](C)CN([C@@H](C)CO)S2(=O)=O,5,131*,1,109*,91,14,103*
Cn1cnc(CCNC(=O)C[C@@H]2CC[C@H]3[C@@H](COC[C@H](O)CN3C(=O)C3CC3)O2)c1,·,12,1,·,·,·,·
COc1ccc(S(=O)(=O)N(C)C[C@@H]2OCCCC[C@@H](C)Oc3ccc(NS(=O)(=O)c4ccccc4)cc3C(=O)N([C@H](C)CO)C[C@H]2C)cc1,0,106*,7,109*,55,7,4
COc1ccc([N+](=O)[O-])cc1NC(=O)CCN1CCN(c2cccc(C(F)(F)F)c2)CC1,1,·,·,·,·,·,·
Cc1noc(C)c1S(=O)(=O)Nc1cccc2c1O[C@H](CN(C)Cc1ccc(C(=O)Nc3ccccc3N)cc1)[C@H](C)CN([C@@H](C)CO)C2=O,·,?,0,101*,74,12,36*
CN1C(=O)c2cc(NC(=O)c3cnccn3)ccc2OC[C@H]2O[C@@H](CC(=O)N[C@H]3CCN(Cc4ccccc4)C3)CC[C@@H]21,·,82,-1,·,·,·,·
O=C(Nc1cccc(F)c1)N1CCCCN2[C@H](C1)[C@@H](c1ccc(C#CC3CC3)cc1)[C@@H]2CO,·,85,-1,·,·,·,·
O=C(CCc1ccccc1)CC(CCc1ccccc1)OC1OC(COC2OC(CO)C(O)C(O)C2O)C(O)C(O)C1O (centres undefined),2,·,·,·,·,·,·
COc1cccc(-c2ccc([C@H]3[C@@H](CO)N4CCCCN(CC5CCOCC5)C[C@H]34)cc2)c1,·,107*,·,107*,70,8,97*
O=C(CN1CCOCC1)N[C@H]1CC[C@@H](CCNC(=O)Nc2cc(F)ccc2F)O[C@@H]1CO,0,-17,2,·,·,·,·
O=C(C[C@@H]1C[C@@H]2c3cc(NC(=O)C4CCOCC4)ccc3O[C@@H]2[C@@H](CO)O1)NCc1ccc(Oc2ccccc2)cc1,1,31,-1,·,·,·,·
C[C@@H]1CN([C@@H](C)CO)S(=O)(=O)c2ccc(C#Cc3ccc(F)cc3)cc2O[C@H]1CN(C)S(=O)(=O)c1ccc(F)cc1,·,115*,-4,103*,116*,?,55*
OC[C@@H]1[C@@H](c2ccc(C#CC3CC3)cc2)[C@@H]2CN(CCC(F)(F)F)CCCCN12,·,83,·,·,·,·,·
CCc1cnc(N2[C@H](C#N)[C@@H](c3ccc(C#Cc4ccccc4F)cc3)[C@H]2CO)s1,·,111*,-1,103*,101*,11,28*
C[C@H](CO)N1C[C@H](C)[C@@H](CN(C)C(=O)Cc2ccncc2)Oc2cc(C#CC3CCCC3)ccc2S1(=O)=O,·,122*,-2,108*,87,1,?
C[C@@H]1CN([C@@H](C)CO)S(=O)(=O)c2ccc(C3=CCCCC3)cc2O[C@@H]1CN(C)CC1CC1,-3,51,0,·,·,·,·
C[C@H](NC(=O)[C@H]1[C@H](CO)[C@H]2Cn3c(cccc3=O)[C@@H]1N2C(=O)C1CC1)c1ccccc1,·,101*,-1,6,-25,-3,-22
Cc1cc(Cl)ccc1NC(=O)CN1CCC(C(N)=O)(N2CCCCC2)CC1,0,·,·,·,·,·,·
C[C@@H]1CCCCO[C@@H](CN(C)C(=O)C2CCCCC2)[C@H](C)CN([C@H](C)CO)C(=O)c2cc(NC(=O)Nc3cccc4ccccc34)ccc2O1,-1,?,-1,110*,105*,-40,-22
C[C@@H]1CCCCO[C@@H](CN(C)S(=O)(=O)c2ccc(Cl)cc2)[C@@H](C)CN([C@H](C)CO)C(=O)c2cc(NC(=O)Nc3ccc(C(F)(F)F)cc3)ccc2O1,·,87,-3,·,·,·,·
